Source: PubChem BioAssay (The Scripps Research Institute Molecular Screening Center)
In the library only some 3.1% were active in any assay of this set; here they are far more common.
PRMT1 inh – PRMT1 methyltransferase inhibitors, primary screen, biochemical, fluorescence polarization. 370,000 tested, 1.3% active. inhibition, % at 2.79 µM. recombinant PRMT1, activity-based probe fluorescence polarization;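 active means inhibition above about 21% made by adding two undisclosed values, limit read from the data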
Target sequence (Q99873 whole entry, looked up): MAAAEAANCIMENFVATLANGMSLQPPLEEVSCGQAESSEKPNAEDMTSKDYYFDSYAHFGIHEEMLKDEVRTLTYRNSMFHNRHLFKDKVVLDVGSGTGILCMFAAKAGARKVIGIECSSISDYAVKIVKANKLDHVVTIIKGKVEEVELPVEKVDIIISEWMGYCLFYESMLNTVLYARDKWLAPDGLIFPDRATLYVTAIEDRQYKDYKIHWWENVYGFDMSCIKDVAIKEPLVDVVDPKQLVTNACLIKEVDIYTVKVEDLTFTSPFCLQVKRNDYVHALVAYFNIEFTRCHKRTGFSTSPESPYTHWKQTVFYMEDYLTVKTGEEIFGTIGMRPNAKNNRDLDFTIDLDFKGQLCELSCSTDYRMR
MBD2 DNA inh – inhibitors of MBD2 binding to methylated DNA, primary screen, biochemical, TR-FRET, DNA-binding domain, human; Methyl-CpG-binding domain protein 2 (Homo sapiens), Q9UBB5; MBD2 binding to methylated oligonucleotide; inhibition, % at 4.4 µM; 370,000 tested, 0.31% active; in the data active means inhibition above about 13%
UHRF1 binding – UHRF1 methylated DNA binding inhibitors, primary screen, counter-screen for MBD2 inhibitor project, biochemical, TR-FRET, human UHRF1, single concentration. E3 ubiquitin-protein ligase UHRF1 (Homo sapiens), Q96T88. UHRF1 binding to methylated oligo. inhibition, % at 4.4 µM. 370,000 tested, 0.75% active; in the data active means inhibition above about 21%;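 further: UHRF1 SRA domain binding a hemimethylated CpG hairpin DNA probe; 0% = median of test compound wells and 100% = reference inhibitor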
RBBP9 inhibitor – human RBBP9 inhibitors, primary screen, biochemical, fluorescence polarization, FP-Rh probe, HTS; recombinant RBBP9; AID 1515, 2009; Serine hydrolase RBBP9 (Homo sapiens), O75884; 220,000 tested, 0.2% active; inhibition, % at 7.94 µM;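 active means inhibition above the campaign mean of all tested compounds plus 3 SD, cut at about 14% in these data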;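 further: plate controls were DMSO wells with RBBP9 for no effect and wells lacking RBBP9 protein for full effect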
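Measured by – fluorescence polarization · Test system – RBBP9 protein · Input – 2.5 µM RBBP9 dispensing solution, before mixing · Measure – percent inhibition from mP, scaled between DMSO and no-protein wells · Benchmarks – DMSO-treated enzyme wells and wells lacking RBBP9 · Times – preincubation 30 min plus labeling 45 min at 25 °C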
LEDGF integ inh – blockers of LEDGF/p75-dependent integrase strand transfer – biochemical, TR-FRET, high throughput, primary screen; TR-FRET IN-LEDGF/p75 DNA integration, Eu/Cy5; inhibition, % at 3.7 µM; 370,000 tested, 0.64% active; AID 743269, 2014;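 active means inhibition above the screen-wide mean plus 3 SD, cut at about 13% in these data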;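 further: signal is the Cy5 over europium emission ratio at 671 and 618 nm; 0% = plate median of compound wells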
ABHD5 PLIN5 PPI – ABHD5-PLIN5 interaction inhibitors, primary screen, cell lysate, split luciferase complementation, luminescence. Perilipin-5 (Homo sapiens) + 1-acylglycerol-3-phosphate O-acyltransferase ABHD5 (Homo …. Split G. princeps luciferase complementation, 4 h. inhibition, % at 4 µM. 360,000 tested, 0.78% active;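 active means inhibition above the mean inhibition across every tested compound plus 3 SD, cut at about 22% in these data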;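 further: 0% = DMSO only wells and the 100% control is not disclosed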
An asterisk follows results filed as active; / = not tested or not shown.

SMILES	PRMT1 inh	MBD2 DNA inh	UHRF1 binding	RBBP9 inhibitor	LEDGF integ inh	ABHD5 PLIN5 PPI
CCC(C)NC(=O)c1ccccc1NC(=O)Nc1ccccc1 (configuration not stated)	1	2	27*	-10	-1	-7
COc1ccc2c(c1OC)CN(C)CCc1cc3c(cc1C(=O)C2)OCO3	-2	13	21*	-5	6	0
CN(C)C(=S)NC(=NCc1ccc([N+](=O)[O-])cc1)c1ccccc1	22*	0	10	/	-6	-10
Cc1sc2ccccc2[n+]1CC(=O)c1ccccc1	/	/	/	/	/	15
Cc1ccc(-c2cc(-c3ccccc3Cl)c(C#N)c(N)n2)o1	22*	2	0	-3	3	4
CCC1CCCCN1CCNC(=O)CCS(=O)(=O)c1ccc(Br)cc1 (configuration not stated)	-1	6	25*	-3	1	7
Cc1ccc(C(C(=O)NC2CCCCC2)N(CCC(C)C)C(=O)CNC(=O)c2ccco2)o1 (configuration not stated)	3	7	21*	-9	4	1
O=C(O)COc1ccccc1C(Nc1cccnc1)c1cc(Cl)c2cccnc2c1O (configuration not stated)	/	/	/	-2	/	26*
COc1cccc(NC(=S)NC(=O)c2cccnc2)c1	2	1	0	/	-5	-1
CC1=C(C(=O)N(C)C)CC(CC(=O)NCCc2ccccn2)C(=O)N1Cc1ccc(C(C)(C)C)cc1 (configuration not stated)	2	5	21*	/	-1	1
Cc1[nH]c(=S)c(C#N)c(-c2ccco2)c1C(=O)N(C)C	31*	0	-3	1	-2	-3
CCOC(=O)[C@@]12CCC3=C1N(CCC3)C(=O)[C@H](CC(=O)N1CCCCC1)C2	0	0	2	/	-2	/
CCC(/C=C1\Sc2ccc(OC)cc2N1CC)=C\c1sc2ccc(OC)cc2[n+]1CCCS(=O)(=O)[O-]	61*	-6	3	-64	-7	0
CCc1nnc(NC(=O)Cc2c[nH]c3ccccc23)s1	0	0	4	-3	-2	-4
Cc1ccc(-n2c(SCc3cccc(F)c3)nc3ccccc3c2=O)cc1	4	-4	-1	/	-2	/
CCC(C)(C)n1nnnc1C(c1ccc(O)c(OC)c1)N1CCc2ccccc2C1 (configuration not stated)	23*	1	1	5	-1	10
O=C(NCc1cccs1)C1C2C=CC3(CN(Cc4ccccc4)C(=O)C13)O2 (configuration not stated)	2	-4	-2	/	1	/
CC(=O)Nc1ccc(N2C(=O)c3cccc4c(O)ccc(c34)C2=O)cc1	109*	-12	-18	/	-6	-5
COCc1c(C(=O)N/N=C/c2ccc(C)o2)nnn1-c1nonc1N	4	0	25*	/	0	1
c1ccc2c(C(c3nnnn3-c3ccc4c(c3)OCCO4)N3CCOCC3)ccnc2c1 (configuration not stated)	0	6	22*	/	1	9
COc1ccccc1/C=C/C=C1\Oc2c(ccc(O)c2CN2CCN(CCO)CC2)C1=O	11	-12	-16	4	2	21
Cc1[nH]c2ccccc2c1C(=O)CSC(=S)N(C)C1CCCCC1	4	7	26*	-23	5	-7
CCCN(C)C[C@H]1OCc2cnnn2CCCC(=O)N([C@H](C)CO)C[C@@H]1C	2	13	23*	/	3	9
O=c1c2ccccc2sn1-c1ccc(F)cc1	84*	6	10	/	-1	71*
CC(C)CN1C(=O)[C@]2(CC(=O)N(C)C2c2ccccc2)c2cc(-n3cc(CO)nn3)ccc21 (some centres not stated)	-2	1	7	/	5	/
O=C(CC1C(=O)NCCN1C(=O)Nc1ccccc1)Nc1cccc(Cl)c1 (configuration not stated)	3	5	33*	-11	-2	10
Cc1onc(-c2ccc(Cl)cc2)c1-c1ccn(S(=O)(=O)c2ccccc2Cl)n1	-2	-5	-1	/	-3	/
